Compound activity: PubChem BioAssay, Sanford-Burnham Center for Chemical Genomics
Hits are enriched below; roughly 1.3% of the tested compounds scored in any of these assays.
Diaph inh CS: counter-screen for diaphorase-based assays: diaphorase inhibitors and chemical oxidizers; 190,000 compounds, 0.69% hits; inhibition, % at 20 µM; diaphorase resazurin-to-resorufin fluorescence, NADH, 16 min; bacterial (C. kluyveri) enzyme, not human;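 active means primary screen inhibition at 20 µM above a set limit, cut at about 50% in these data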;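 further: plate controls were DMSO with full reaction for no effect and wells lacking NADH for full effect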
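Assay system – diaphorase enzyme from Clostridium kluyveri · Amount – diaphorase 0.14 U/mL (working solution) · Times – reaction incubation of 16 min at room temperature · Controls – No-NADH positive control and DMSO neutral control · Signal – resorufin fluorescence 544/590 nm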
Diaph act CS: activates diaphorase or chemically reduces, flagging diaphorase assay artifacts. activation factor at 20 µM. AID 1229. Diaphorase/resazurin coupled assay, resorufin fluorescence, 16 min; hits give high values; 1 = vehicle wells, 0 = NADH-free wells. 190,000 compounds, 0.005% hits;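 active means diaphorase activity raised at least twofold by the compound at 20 µM; inactive means activation factor below 2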
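Assay system: bacterial diaphorase enzyme (C. kluyveri) / Input: enzyme 0.07 U/mL final / Medium: 50 mM HEPES pH 7.4 with 4.542 mM MgCl2, 0.005% Tween 20 / Doses: single compound dose of 20 µM, 1% DMSO final / Incubation: 16 min enzyme reaction, ambient temperature / Signal: fluorescence, excitation 544 nm and emission 590 nm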
HKDC1 inh: inhibitors of human hexokinase HKDC1. 340,000 compounds, 0.16% hits. Q2TB90. recombinant HKDC1, G6PDH/diaphorase resazurin coupled fluorescence. inhibition, % at 20 µM;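 active means inhibition above about 35% when tested at 20 µM, limit read from the data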;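 further: plate controls were DMSO wells with enzyme for no effect and DMSO wells lacking enzyme for full effect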
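Test system: Recombinant HKDC1 (HK5) hexokinase enzyme, produced in-house | Input: HKDC1 at 5 µg/mL | Buffer or medium: Tris pH 8.0 buffer with MgCl2, Tween-20, BSA, BME | Schedule: 90 min reaction incubation at room temperature, dark | Technique: Resazurin-to-resorufin fluorescence via G6PDH and diaphorase coupling, 525/613 nm | Controls: DMSO wells with and without enzyme mix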
G6PDH counter: counter-screen for G6PDH assay hits: L. mesenteroides G6PDH inhibition; Purified L. mesenteroides G6PDH, diaphorase/resazurin coupled fluorescence, 45 min; 200,000 compounds, 0.12% hits; inhibition, % at 5 µM; in the data active means inhibition above about 50%
PfGluPho inh: PfG6PD (Plasmodium falciparum) enzyme inhibition; 350,000 compounds, 0.78% hits; inhibition, % at 20 µM; PfGluPho enzyme, NADPH resazurin-diaphorase fluorescence;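 active means inhibition reaching at least a set limit at 20 µM in the primary screen, cut at about 59% in these data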;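 further: 0% = DMSO wells with substrate and 100% = DMSO wells lacking glucose-6-phosphate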
PfGluPho conf: confirmation of Plasmodium falciparum G6PD inhibitors | recombinant PfGluPho, NADPH-diaphorase-resazurin fluorescence | 2,400 compounds, 34% hits | shares compounds with PfGluPho inh | inhibition, % at 20 µM;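 active means inhibition of at least 50% at 20 µM in any single replicate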;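 further: 0% = DMSO with substrate and 100% = DMSO lacking glucose-6-phosphate substrate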
Diaph ctr 10uM: counter-screen for P. falciparum G6PD inhibitors: diaphorase inhibitors, oxidizers; inhibition, % at 20 µM; diaphorase-coupled resazurin reduction, fluorescence, NADPH 10 uM; 820 compounds, 39% hits; shares compounds with PfGluPho inh;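 active means average inhibition reaching 50% or more with the compound at 20 µM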;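 further: resorufin red fluorescence formed as diaphorase reduces resazurin using NADPH; 0% = DMSO with enzyme and 100% = DMSO without enzyme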
Diaphorase 30uM: diaphorase inhibition or oxidation at 30 uM NADPH; 820 compounds, 29% hits; AID 504863; shares compounds with PfGluPho inh; Diaphorase/resazurin coupled assay, resorufin fluorescence; inhibition, % at 20 µM;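 active means inhibition averaging 50% or more, tested at 20 µM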;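 further: 0% = DMSO with enzyme and 100% = DMSO wells lacking diaphorase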
Starred values were filed as active, the others as inactive; x = no result shown.

SMILES | Diaph inh CS | Diaph act CS | HKDC1 inh | G6PDH counter | PfGluPho inh | PfGluPho conf | others
Cc1cccc(N=C2CCCC2C(=O)Nc2cccc(C)c2C)c1C (stereo not drawn) | x | x | -2 | x | 0 | x
O=C(Nc1ccc2nc(-c3ccccc3)[nH]c2c1)c1cccs1 | 14 | 0.9 | -3 | 5 | 76* | 8
O=C(COc1cccc2ccccc12)N/N=C/c1ccccc1OCc1ccc(C(=O)O)cc1 | 36 | 0.6 | 4 | 10 | 77* | 45
COc1ccc(C(=O)NCc2ccncc2)cc1S(=O)(=O)NCc1ccc(Cl)cc1 | x | x | 8 | x | 0 | x
COc1ccc(CN2C(=O)C(CC(=O)NCC3CCCCC3)CC(C(=O)N(C(C)C)C(C)C)=C2C)cc1 (stereo not drawn) | x | x | x | x | -13 | x
Cc1cc(C)n2c(=S)[nH]nc2n1 | 31 | 0.7 | -2 | 2 | 71* | 20
Cc1ccc(CC(=O)Nc2ccc(S(=O)(=O)Nc3ncccn3)cc2)cc1 | x | x | 2 | x | -10 | x
CCN(CC)c1ccc(C(NC(=O)C(C)C)c2ccc3cccnc3c2O)cc1 (stereo not drawn) | x | x | x | x | -18 | x
Cc1nc(NS(=O)(=O)c2ccccc2)sc1C(=O)N/N=C/c1ccccc1 | x | x | -2 | x | 74* | 43
Nn1c(SCC(=O)Nc2cccnc2Cl)nnc1-c1ccccc1 | x | x | 4 | x | 62* | 50* | Diaph ctr 10uM=0;Diaphorase 30uM=5
O=C(Nc1cc(S(=O)(=O)N2CCOCC2)ccc1N1CCCC1)c1ccccc1F | x | x | x | x | 0 | x
Cc1ccc(C(=O)NCC(=O)Nc2ccncc2)s1 | x | x | -6 | x | 8 | x
C[C@H](CO)N1C[C@H](C)[C@@H](CN(C)Cc2ccncc2)Oc2ccc(NC(=O)CCCCCC(=O)Nc3ccccc3N)cc2C1=O | x | x | 0 | x | -6 | x
O=C(/C=C/c1ccccc1)Nc1scc(-c2ccccc2)c1C(=O)O | 8 | 0.9 | 2 | -2 | 61* | 26
CC1=C(SCCC#N)S/C(=C2\SC(C)=C(SCCC#N)S2)S1 | 26 | 0.7 | 1 | 2 | 60* | 3
COc1ccc(OCCN2C(=O)c3cccc(N)c3C2=O)cc1 | x | x | -1 | x | 0 | x
Brc1ccc2nc(-c3c[nH]c4ccccc34)cn2c1 | 17 | 0.8 | 0 | -1 | 93* | 32
COc1cccc(CNC(=O)COC(=O)c2nc(Cl)c(Cl)c(Cl)c2Cl)c1 | x | x | 12 | x | 0 | x
CCOC(=O)C1=C(C)NC(C)=C(C(=O)OC)C1c1cccc([N+](=O)[O-])c1 (stereo not drawn) | 14 | 0.9 | 3 | 4 | 13 | x
O=C(CSc1n[nH]c(-c2cccnc2)n1)Nc1ccccc1C(F)(F)F | x | x | 0 | x | -7 | x
COc1ccc(-c2cn3c4c(sc3n2)CCCC4)cc1 | 15 | 0.8 | 4 | 6 | 93* | 45
Nc1c(C(=O)Nc2ccc(Br)cc2)sc2nc(N3CCOCC3)c3c(c12)CCCC3 | x | x | x | x | 12 | x
COC(=O)c1[nH]c2ccc(C)cc2c1NS(=O)(=O)c1ccc(F)cc1 | -7 | 1.1 | 8 | 0 | 68* | 24
COc1ccc(NC(=O)COC(=O)CNC(=O)c2cccs2)cc1Cl | x | x | -3 | x | 6 | x
CCOC(=O)c1ccc(S(=O)(=O)N2CCN(C3CC(=O)N(c4ccccc4C(F)(F)F)C3=O)CC2)cc1 (stereo not drawn) | x | x | -4 | x | 9 | x
Cc1ccc2c(c1)CO[C@]21O[C@H](CCO)C[C@H](O)[C@H]1O | x | x | x | x | 14 | x
Cc1ccc(S(=O)(=O)Nc2ccc3[nH]c(=O)[nH]c3c2)c(C)c1 | 24 | 0.8 | 11 | 9 | 49 | 20
Cc1ccc2c(c1)[C@H]1[C@H](CO2)[C@H](c2ccccc2)[C@]2(C)C(=O)N(C)CC(=O)N12 | x | x | 3 | x | -11 | x
COc1ccccc1NC(=O)c1cnc(SCC(=O)NCC2CCCO2)n(C)c1=O (stereo not drawn) | x | x | 0 | x | 5 | x
